Where a chain is given by its changes, count along the chain named.

In data set [1] the target is T1, Nonstructural protein 5A (Hepatitis C virus) (UniProt Q5L478).
T1 sequence (whole entry): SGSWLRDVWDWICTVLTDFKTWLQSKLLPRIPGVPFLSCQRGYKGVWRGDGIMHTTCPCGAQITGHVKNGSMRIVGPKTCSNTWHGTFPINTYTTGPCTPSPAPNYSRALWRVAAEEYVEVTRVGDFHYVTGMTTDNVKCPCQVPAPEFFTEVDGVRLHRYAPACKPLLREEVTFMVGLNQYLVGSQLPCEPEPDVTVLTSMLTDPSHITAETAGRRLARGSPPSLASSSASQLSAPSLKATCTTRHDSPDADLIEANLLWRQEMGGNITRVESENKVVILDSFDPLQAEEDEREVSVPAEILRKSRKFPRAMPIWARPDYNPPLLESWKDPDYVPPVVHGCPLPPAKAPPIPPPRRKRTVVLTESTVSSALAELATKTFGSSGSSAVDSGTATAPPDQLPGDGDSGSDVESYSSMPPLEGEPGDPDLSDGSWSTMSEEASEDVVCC
The experiment in a line: Inhibition of NS5A M28T mutant in HuH7 cell infected HCV genotype 1a H77 assessed as decrease in viral replication after 4 days by luciferase reporter gene assay relative to wild type protein. Particulars: Hepatitis C virus (isolate H77). Summed up:
(§1)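 Stable subgenomic luciferase replicons in Huh-7 cells: genotype 1a-H77 carrying NS5A substitutions M28T, Q30E, Q30R, Y93C, Y93H or Y93N, tested alongside the wild-type replicon. Cells are incubated 4 days with compound in DMEM with 5% FBS. Luciferase read-out, EC50 by 4-parameter logistic fit, and fold change versus wild type.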
Background: Reporter assays use an easily measured gene product as a stand-in for the process of interest.

For data set [2], the target named is T1, Nonstructural protein 5A (Hepatitis C virus). The data set is described as follows: Inhibition of NS5A Q30E mutant in HuH7 cell infected HCV genotype 1a H77 assessed as decrease in viral replication after 4 days by luciferase reporter gene assay relative to wild type protein. As to conditions: Hepatitis C virus (isolate H77). The essentials: as §1
Data set [3] has the same target. The data set is described as follows: Inhibition of NS5A Q30R mutant in HuH7 cell infected HCV genotype 1a H77 assessed as decrease in viral replication after 4 days by luciferase reporter gene assay relative to wild type protein. Particulars: Hepatitis C virus (isolate H77). Summed up:
as §1

Data set [4] has as its system T2, Nonstructural protein 5A (Hepatitis C virus), Q5L478 [Y93N].
T2 sequence (whole entry): T1 sequence (whole entry) with Y93N
The experiment in a line: Inhibition of NS5A Y93N mutant in HuH7 cell infected HCV genotype 1a H77 assessed as decrease in viral replication after 4 days by luciferase reporter gene assay relative to wild type protein. Particulars: Hepatitis C virus (isolate H77). The essentials: as §1

Data set [5] in a line: Plasma clearance in mouse at 3 mg/kg, iv by LC-MS method. The class given is ADME, organism-based. The essentials:
(§2)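 Single dose, 3 mg/kg, in mouse or rat. IV vehicle: DMSO:Tween 80:PEG-400:D5W 2:5:20:73 (v/v). PO vehicle: Phosol 53 MCT:PEG-400:Poloxamer 124:Cremophor RH40 40:20:20:20 (w/w). Acetonitrile protein precipitation, then LC-MS/MS in negative-ion MRM against an internal standard; LOQ ~20 ng/mL.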

A short description of data set [6]: Cmax in mouse at 3 mg/kg, po by LC-MS method. Type of data set: ADME, organism-based. More on the design: dose 3 mg/kg, route oral. As to conditions: in vivo. The essentials:
as §2

The nature of data set [7]: Oral bioavailability in mouse at 3 mg/kg by LC-MS method. The class given is ADME, organism-based. As to conditions: in vivo. The essentials: as §2
Data set [8] relates to T2, Nonstructural protein 5A (Hepatitis C virus), Q5L478 [Y93N]. The experiment in a line: Inhibition of NS5A Y93N mutant in HuH7 cell infected HCV genotype 1b Con1 assessed as decrease in viral replication after 4 days by luciferase reporter gene assay relative to wild type protein. As to conditions: Hepatitis C virus (isolate Con1). The essentials:
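Stable subgenomic luciferase replicons in Huh-7 cells: genotype 1b-Con1 carrying NS5A Y93H or Y93N, tested alongside the wild-type replicon. Cells are incubated 4 days with compound in DMEM with 5% FBS. Luciferase read-out, EC50 from a 4-parameter logistic fit, expressed as fold change versus wild type.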

Data set [9] can be described thus: AUClast in mouse at 3 mg/kg, iv by LC-MS method. Type of data set: ADME, organism-based. Particulars: in vivo. Also on record: dose 3 mg/kg, route intravenous, time 0 - last. The essentials: as §2
Data set [10] is described as follows: Plasma clearance in rat at 3 mg/kg, iv by LC-MS method. Type of data set: ADME, organism-based. The essentials: as §2
A short description of data set [11]: Half life in dog at 1 mg/kg, iv by LC-MS method. Type of data set: ADME, organism-based, Canis lupus familiaris. As to conditions: in vivo. The essentials:
(§3)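 Single dose in dog or monkey, 1 mg/kg IV or 2.5 mg/kg PO. Plasma drug measured by LC-MS after acetonitrile protein precipitation with an internal standard. Quantified by linear regression of parent/internal-standard peak-area ratio against spiked standards.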

Data set [12] can be described thus: AUClast in dog at 1 mg/kg, iv by LC-MS method. Type of data set: ADME, organism-based, Canis lupus familiaris. More on the design: dose 1 mg/kg, route intravenous, time 0 - last. As to conditions: in vivo. Summed up: as §3
Data set [13] in a line: Plasma clearance in dog at 1 mg/kg, iv by LC-MS method. The class given is ADME, organism-based, Canis lupus familiaris. The essentials:
as §3

Data set [14] is described as follows: Half life in monkey at 1 mg/kg, iv by LC-MS method. The class given is ADME, organism-based, Macaca mulatta. As to conditions: rhesus monkey, in vivo. Summed up: as §3
Data set [15] can be described thus: Plasma clearance in monkey at 1 mg/kg, iv by LC-MS method. Type of data set: ADME, organism-based, Macaca mulatta. Particulars: rhesus monkey. Summed up:
as §3

Data set [16] is described as follows: AUClast in mouse at 3 mg/kg, po by LC-MS method. Type of data set: ADME, organism-based. Also on record: dose 3 mg/kg, time 0 - last, route oral. Particulars: in vivo. Summed up: as §2
Data set [17] is described as follows: Tmax in rat at 3 mg/kg, po by LC-MS method. Particulars: in vivo. The class given is ADME, organism-based. Summed up:
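Single 3 mg/kg oral dose in rat, formulated in 40:20:20:20 (w/w) Phosol 53 MCT:PEG-400:Poloxamer 124:Cremophor RH40. Heparinized plasma drawn at 0.25, 0.5, 1, 2, 4, 6, 9, 12 and 24 h. Acetonitrile protein precipitation, then LC-MS in negative-ion MRM mode. Levels read from peak-area ratio to internal standard against spiked standards by linear regression; LOQ ~20 ng/mL.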

Data set [18] is described as follows: Half life in dog at 2.5 mg/kg, po by LC-MS method. The class given is ADME, organism-based, Canis lupus familiaris. As to conditions: in vivo. Summed up: as §3
Data set [19] can be described thus: Half life in monkey at 2.5 mg/kg, po by LC-MS method. Type of data set: ADME, organism-based, Macaca mulatta. As to conditions: rhesus monkey, in vivo. Summed up:
as §3

Data set [20] in a line: Cmax in monkey at 2.5 mg/kg, po by LC-MS method. Type of data set: ADME, organism-based, Macaca mulatta. Also on record: dose 2.5 mg/kg, route oral. Particulars: rhesus monkey, in vivo. The essentials: as §3
Data set [21] can be described thus: Oral bioavailability in monkey at 2.5 mg/kg by LC-MS method. As to conditions: rhesus monkey, in vivo. Type of data set: ADME, organism-based, Macaca mulatta. The essentials: as §3

Consider `COC(=O)N[C@H](C(=O)N1CCC[C@H]1c1nc2cc([C@H]3CC[C@H](c4cc5nc([C@@H]6CCCN6C(=O)[C@@H](NC(=O)OC)[C@@H](C)OC)[nH]c5cc4F)N3c3cc(F)c(N4CCC(c5ccc(F)cc5)CC4)c(F)c3)c(F)cc2[nH]1)[C@@H](C)OC` [PIBRENTASVIR], for which the fold change (FC) in data set [1] was found to be 2.1; in data set [2], 2.4; in data set [3], 1.7; in data set [4] it was 6.7; in [8] it was 0.6. Moreover, the clearance – broadly, the volume of plasma or blood freed of the substance per unit of time – in [5] is < 0.05 mL/min/kg; in data set [10], 1.17 mL/min/kg; in data set [13] it was 1.62 mL/min/kg; in data set [15], 2.5 mL/min/kg. Moreover, the Cmax (in general, the maximum level reached in the sampled fluid or tissue) in data set [6] came out at 1140 nM; in data set [20], 260 nM. In addition, the figures for the bioavailability in [7] and in [21] were 7.9% and 14.1%, respectively. The AUC(0-t) – broadly, exposure summed from dosing to a finite time, without extrapolation to infinity – turned out to be 252000 ng·h/mL in data set [9], 10600 ng·h/mL in [12] and 20000 ng·h/mL in [16]. The half-life (in general, how long it takes for the measured level to halve) in [11] is 7.1 h; in data set [14] it was 8.3 h; in data set [18] it was 8.3 h; in data set [19], 5.69 h. The Tmax (usually the time at which the peak concentration occurs) in [17] was 5.3 h.
